We go through two compounds from publication PMC10237409 (Neuro-Oncology, 2022).

Like-named read-outs stand apart in the source and are kept apart here.

Series [1] relates to orthotopic glioblastoma. Particulars: cited from earlier work.
Series [2] concerns glioblastoma. Particulars: cited from earlier work.
The subject of series [3] is CCR1 mRNA. Briefly: CCR1 mRNA in whole blood. The format is in vivo, human. The conditions noted are these: after the fourth preoperative dose, 30 mg/day; mean (SD ± 28.5). In a few lines: (§1)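 Patients took 30 mg/day orally on days 1–4 before salvage resection. Blood samples for pharmacodynamics were drawn at multiple time points through cycle 1 and at surgery. CCR1 and HEXIM1 expression in blood was measured by RNA-Seq.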

Series [4] can be described thus: Safety: treatment-related adverse events. The format is in vivo, human. In a few lines: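 AEs were coded with MedDRA 24.0 and graded by NCI CTCAE 5.0. They were reported separately for the preoperative period (30 mg/day days 1–4, until maintenance start) and for postoperative maintenance (45 mg/day 4 days on/24 days off per 28-day cycle, onward). Maintenance continued until progression, unacceptable toxicity or consent withdrawal.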

For series [5] the following is noted: stated without reference; cited from earlier work.
The format of series [6] is in vivo. Particulars: human, plasma, oral, 30 mg/day; for AUC(0-t): GM AUC0-24, plasma; for Cmax: GM Cmax; for Tmax: Median tmax (range). In a few lines: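 Patients took 30 mg/day orally on days 1–4 before resection. Plasma was sampled at multiple time points through cycle 1 and at surgery, then assayed by LC-MS/MS (High Assay Range). Cmax, tmax, AUC and t½ came from non-compartmental analysis and were summarised as geometric means.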

The format of series [7] is in vivo, human. In a few lines:
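Patients took 30 mg/day orally on days 1–4, with salvage resection planned 6–24 h after the day 4 dose. Resected tumour (contrast-enhancing and non-enhancing where possible), CSF and time-matched plasma were collected during surgery. Results were summarised as geometric means. Free tissue concentration and unbound partition coefficient were estimated from plasma protein binding and tissue binding.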

Series [8] has as its system advanced cancers, including high-grade gliomas. Particulars: 45 mg/day 4 days on/24 days off per 28-day cycle; cited from earlier work.
In series [9] the test system is HEXIM1 mRNA. Nature of the series: HEXIM1 mRNA in whole blood. The format is in vivo, human. The conditions noted are these: 72–96 h after the first preoperative dose, 30 mg/day. In a few lines:
as §1

[10] abbreviates: postoperative maintenance 45 mg/day 4 days on/24 days off, n = 16.
Setting [11] is: preoperative 30 mg/day days 1–4, n = 20.

Regarding `Cc1sc2c(c1C)C(c1ccc(Cl)cc1)=N[C@@H](CC(=O)Nc1ccc(O)cc1)c1nnc(C)n1-2` [OTX015], the Antitumor activity entry in [1] is reported as “showed antitumor activity”. The “Penetration of brain tumor tissue” value in series [1] (markedly lower concentrations in peritumoral and distant brain tissue) is reported as “high penetration of brain tumor tissue”. In series [2], the “Clinical efficacy (study outcome)” value is on record as “lack of efficacy”.
Take `Cn1cc(-c2cc(S(C)(=O)=O)ccc2OCC2CC2)c2ccccc2c1=O` [Trotabresib]: in series [3], the “Blood levels of CCR1 mRNA, % of baseline levels” value is given as 45.8%. For the same compound, in series [4] (overall study), the “Serious TRAEs” value is “No serious TRAEs” and the “Treatment discontinuation due to AEs” value is listed as “No patients discontinued treatment due to AEs”. Also, in series [4] (setting [10]), the “Any TRAE, any grade, patients” value came to 100%; the “Asthenia, grade 3/4 TRAE, number of patients” value is on record as 1 patient; the “Thrombocytopenia, grade 3/4 TRAE, number of patients” value was found to be 5 patients. Moreover, the “Dose reduction due to thrombocytopenia, number of patients” value in series [4] (postoperative treatment period, 45 mg/day) is 1 patient. In series [4] (postoperative treatment period, 45 mg/day, thrombocytopenia in 2, pancreatitis in 1), the “Dose interruptions due to AEs, number of patients” value came out at 3 patients. Moreover, the “Surgery delayed or canceled due to an AE” value in [4] (preoperative 30 mg/day days 1–4) is “No patients”. In series [4] (setting [11]), the “ALT increased, grade 3/4 TRAE, number of patients” value is listed as 1 patient; the “Any TRAE, any grade, patients” value came out at 60%; the “Any TRAE, grade 3/4, patients” value was 10%; the “Lymphopenia, grade 3/4 TRAE, number of patients” value is reported as 1 patient. The “Thrombocytopenia, grade 1/2, patients” value in [4] (setting [11]) is 25%. In addition, the Lipophilicity result in series [5] is listed as “high lipophilicity”. Moreover, the half-life in series [6] was 46 h. Moreover, in series [6] (cycle 1 day 1, GM (% GCV)), the AUC(0-t) worked out at 5080 ng·h/mL and the peak concentration (Cmax) is 392 ng/mL. In [6] (cycle 1 day 4, GM (% GCV)), this compound showed an AUC(0-t) of 11200 ng·h/mL and a Cmax of 720 ng/mL. For the same compound, in series [6] (cycle 1 day 1), the time to peak (Tmax) came out at 1.5 h. Also, the time to peak (Tmax) in series [6] (cycle 1 day 4) stood at 1.9 h. Besides, the “Plasma concentration at the time of surgery, GM (% GCV)” value in series [7] (after 30 mg/day days 1–4, n = 19) came out at 1020 nM. Moreover, the “GM free (tissue binding-corrected) trotabresib concentration in brain tissue” value in series [7] (calculated, n = 20, GM (% GCV)) was 0.028 µM. In [7] (n = 13), the “CSF concentration, GM (% GCV)” value is 0.14 µM. For the same compound, the “Brain tumor tissue concentration, GM (% GCV)” value in series [7] (resected tissue after 30 mg/day days 1–4, n = 20) was 0.74 µM. Further, the “Prolonged progression-free survival (PFS) in some patients” value in series [8] was “up to 3 years”. Further, the “Blood levels of HEXIM1 mRNA versus baseline” value in [9] is “increased from baseline in all patients”.
